Assay results from ChEMBL document CHEMBL1143665, “Novel acyclic enediynes inhibit Cyclin A and Cdc25C expression and induce apoptosis phenomenon to show potent antitumor proliferation” (2007).
Calls of active or inactive are those of the source. The rule behind the calls is not given here.

Columns and labels:
[1] = system: K562; test: Induction of apoptosis in human K562 cells assessed as accumulation at subG1 phase at 50 uM after 24 hrs relative to control; assay type: functional
How it was run: (§1)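 K-562 cells (RPMI 1640, 10% fetal calf serum, 37 °C, 5% CO2) exposed 24 h, pelleted, fixed in ice-cold 70% ethanol 30 min, RNase A (1 mg/ml) 37 °C 30 min, propidium iodide stain 30 min at room temperature in the dark; DNA content of 10,000 events by flow cytometry; phase and sub-G1 percentages compared with untreated control.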

[2] = system: HCT-15; test: Cytotoxicity against human HCT15 cells; assay type: functional
[3] = system: K562; test: Cytotoxicity against human K562 cells; assay type: functional
[4] = system: OVCAR-3; test: Cytotoxicity against human OVCAR-3 cells; assay type: functional
[5] = system: K562; test: Decrease in Cyclin A protein levels in human K562 cells at 25 uM; assay type: functional, cell-based
How it was run: (§2)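 Western blot of treated K-562 cells: lysis in Tris pH 7.5/1% NP-40/EDTA/NaCl with protease inhibitors on ice 30 min, spun 20,000g 30 min 4 °C; 50 µg lysate on 12% SDS-PAGE, PVDF transfer, probed with anti-Cdk1, -Cdk2, -Cyclin A, -Cyclin B1 or -Cdc25C; enhanced chemiluminescence detection.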

[6] = system: K562; test: Cell cycle arrest in human K562 cells by accumulation at G2/M phase cell at 50 uM after 24 hrs relative to control; assay type: functional; how it was run: as §1
[7] = system: SF-295; test: Cytotoxicity against human SF295 cells; assay type: functional
[8] = system: K562; test: Decrease in Cdc25C protein levels in human K562 cells at 50 uM; assay type: functional, cell-based; how it was run: as §2
[9] = system: LOX IMVI; test: Cytotoxicity against human LOX IMVI cells; assay type: functional
[10] = system: SR; test: Cytotoxicity against human SR cells; assay type: functional
[11] = system: K562; test: Effect on Cdk2 protein levels in human K562 cells at 50 uM; assay type: functional, cell-based; how it was run: as §2
[12] = system: K562; test: Cell cycle arrest in human K562 cells by accumulation at S phase cell at 50 uM after 24 hrs relative to control; assay type: functional; how it was run: as §1
[13] = system: K562; test: Effect on Cyclin B protein levels in human K562 cells at 25 uM; assay type: functional, cell-based; how it was run: as §2
[14] = system: K562; test: Effect on Cdk1 protein levels in human K562 cells at 50 uM; assay type: functional, cell-based; how it was run: as §2
[15] = system: K562; test: Effect on Cyclin B protein levels in human K562 cells at 50 uM; assay type: functional, cell-based; how it was run: as §2
[16] = system: K562; test: Effect on Cdk2 protein levels in human K562 cells at 25 uM; assay type: functional, cell-based; how it was run: as §2
[17] = system: DU-145; test: Cytotoxicity against human DU145 cells; assay type: functional
[18] = system: MDA-MB-435; test: Cytotoxicity against human MDA-MB-435 cells; assay type: functional
[19] = system: K562; test: Decrease in Cdc25C protein levels in human K562 cells at 25 uM; assay type: functional, cell-based; how it was run: as §2
[20] = system: K562; test: Effect on Cdk1 protein levels in human K562 cells at 25 uM; assay type: functional, cell-based; how it was run: as §2
[21] = system: K562; test: Decrease in Cyclin A protein levels in human K562 cells at 50 uM; assay type: functional, cell-based; how it was run: as §2
[22] = system: K562; test: Cell cycle arrest in human K562 cells by accumulation at G0/G1 phase cell at 50 uM after 24 hrs relative to control; assay type: functional; how it was run: as §1
[23] = system: MDA-MB-231; test: Cytotoxicity against human MDA-MB-231 cells; assay type: functional
[24] = system: M14; test: Cytotoxicity against human M14 cells; assay type: functional
[25] = system: SK-OV-3; test: Cytotoxicity against human SKOV3 cells; assay type: functional
[26] = system: K562; test: Induction of apoptosis in human K562 cells at 50 uM in presence of Z-DEVD-FMK; assay type: functional
How it was run: (§3)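 K-562 cells preincubated 1 h with caspase-3 (Z-DEVD-FMK), -8 (Z-IETD-FMK) or -9 (Z-LEHD-FMK) inhibitor, then exposed 24 h; cells fixed in 70% ethanol, RNase A (500 U/ml) 37 °C 15 min, propidium iodide 50 µg/ml in PBS; sub-G1 fraction by flow cytometry.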

[27] = biological target: Caspase-8 (Homo sapiens) (UniProt Q14790); test: Increase in caspase 8 activation in human K562 cells at 50 uM relative to control; assay type: cell-based
Chain of Caspase-8 (Homo sapiens) (Q14790 217-374 limits assumed): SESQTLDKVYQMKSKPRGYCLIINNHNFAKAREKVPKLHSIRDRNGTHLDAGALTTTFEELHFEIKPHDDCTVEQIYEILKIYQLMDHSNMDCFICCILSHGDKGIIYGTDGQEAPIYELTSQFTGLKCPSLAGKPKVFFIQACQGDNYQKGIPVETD
Chain of Caspase-8 (Homo sapiens) (Q14790 385-479 limits assumed): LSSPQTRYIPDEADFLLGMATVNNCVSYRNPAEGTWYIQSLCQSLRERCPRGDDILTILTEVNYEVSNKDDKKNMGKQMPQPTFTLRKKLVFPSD
How it was run: (§4)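 K-562 cells treated 24 h, washed, lysed in 50 mM Tris-HCl pH 7.4, 1 mM EDTA, 10 mM EGTA, spun 18,000g 3 min; lysate (50 µg protein) incubated with 100 µM caspase-specific colorimetric substrate at 37 °C for 1 h; cleavage read as absorbance at 405 nm, expressed as fold of control.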

[28] = system: K562; test: Induction of apoptosis in human K562 cells at 50 uM in presence of Z-IETD-FMK; assay type: functional; how it was run: as §3
[29] = biological target: T1, Caspase-3 (Homo sapiens) (UniProt P42574); test: Increase in caspase 3 activation in human K562 cells at 50 uM relative to control; assay type: cell-based; how it was run: as §4
T1 sequence (whole entry): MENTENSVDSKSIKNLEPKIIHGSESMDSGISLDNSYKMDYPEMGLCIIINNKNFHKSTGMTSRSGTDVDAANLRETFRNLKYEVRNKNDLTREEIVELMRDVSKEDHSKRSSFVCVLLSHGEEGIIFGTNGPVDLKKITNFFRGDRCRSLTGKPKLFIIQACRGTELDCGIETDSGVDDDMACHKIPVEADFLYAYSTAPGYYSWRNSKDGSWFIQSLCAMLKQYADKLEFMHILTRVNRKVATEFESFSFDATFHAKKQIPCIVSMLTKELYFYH

[30] = biological target: T2, Caspase-9 (Homo sapiens) (UniProt P55211); test: Increase in caspase 9 activation in human K562 cells at 50 uM relative to control; assay type: cell-based; how it was run: as §4
T2 sequence (whole entry): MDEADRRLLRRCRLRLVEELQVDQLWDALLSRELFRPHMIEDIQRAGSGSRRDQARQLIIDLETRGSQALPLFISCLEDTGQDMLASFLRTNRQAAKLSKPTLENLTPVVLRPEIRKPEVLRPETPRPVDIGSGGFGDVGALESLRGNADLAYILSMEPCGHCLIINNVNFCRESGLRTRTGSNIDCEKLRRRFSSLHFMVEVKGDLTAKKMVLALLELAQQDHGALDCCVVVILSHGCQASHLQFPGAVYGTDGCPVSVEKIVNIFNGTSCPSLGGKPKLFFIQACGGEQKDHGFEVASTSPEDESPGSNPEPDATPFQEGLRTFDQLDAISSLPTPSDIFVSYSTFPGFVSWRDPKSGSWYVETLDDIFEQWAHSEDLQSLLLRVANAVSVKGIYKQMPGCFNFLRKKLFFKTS

[31] = biological target: Caspase-8 (Homo sapiens) (UniProt Q14790); test: Increase in caspase 8 activation in human K562 cells at 25 uM relative to control; assay type: cell-based; how it was run: as §4
[32] = biological target: T1, Caspase-3 (Homo sapiens); test: Increase in caspase 3 activation in human K562 cells at 25 uM relative to control; assay type: cell-based; how it was run: as §4
[33] = system: K562; test: Induction of apoptosis in human K562 cells at 50 uM in presence of Z-LEHD-FMK; assay type: functional; how it was run: as §3
[34] = biological target: T2, Caspase-9 (Homo sapiens); test: Increase in caspase 9 activation in human K562 cells at 25 uM relative to control; assay type: cell-based; how it was run: as §4

Row | Compound | Activity [1] [%] | GI50 [2] [µM] | GI50 [3] [µM] | GI50 [4] [µM] | Activity [6] [%] | GI50 [7] [µM] | GI50 [9] [µM] | GI50 [10] [µM] | Activity [12] [%] | GI50 [17] [µM] | GI50 [18] [µM] | Activity [22] [%] | other results
1 | OCCCCC#Cc1ccccc1C#Cc1ccccc1C(F)(F)F | 10.47 | 3.5 | 1.1 | 2.3 | 86.5 | 2.3 | 4.9 | 0.4 | 10.8 | 6.1 | 0.8 | 2.7 | Activity [5]: Active; Activity [8]: Active; Activity [11]: inactive; Activity [13]: inactive; Activity [14]: inactive; Activity [15]: inactive; Activity [16]: inactive; Activity [19]: Active; Activity [20]: inactive; Activity [21]: Active
2 | OCCCCC#Cc1ccccc1C#Cc1cccc(O)c1 | 18.25 | 13.6 | 19.2 | 20 | 36.2 | 21 | 16.7 |  | 37.1 | 17.4 | 16.1 | 26.7 | 
3 | COc1cccc(C#Cc2ccccc2C#CCCCCO)c1 | 10.81 | 3.6 | 1.8 | 10.7 | 84.6 | 7.9 | 6.3 | 1.9 | 11.9 | 4.1 | 1.9 | 3.4 | 
4 | OCCCCC#Cc1ccccc1C#Cc1ccccn1 | 4.4 | 29.8 | 29 | 26.1 | 17 | 21.8 | 27.7 | 25.5 | 52.6 | 9.8 | 25.1 | 30.4 | 
5 | OCCCCC#Cc1ccccc1C#Cc1ccc(C(F)(F)F)cc1 | 5.36 | 12.5 | 18.2 | 17.8 | 24.8 | 19.1 | 17.1 | 0.6 | 38.3 | 15.8 | 16.3 | 36.9 | 
6 | OCCCCC#Cc1ccccc1C#Cc1ccccc1 |  |  | 21.1 |  |  | 0.15 |  |  |  | 5.22 |  |  | GI50 [23]: 4.29 µM; GI50 [24]: 10 µM; GI50 [25]: 10.7 µM
7 | OCCCCC#Cc1ccccc1C#Cc1ccc(O)cc1 | 23.56 | 14.1 | 20.4 | 14.8 | 34.9 | 16.2 | 13.6 |  | 39.5 | 16.8 | 16.1 | 25.6 | Activity [26]: 17%; Fold change [27]: 1.8; Activity [28]: 19%; Fold change [29]: 2.6; Fold change [30]: 1.7; Fold change [31]: 1.2; Fold change [32]: 1.4; Activity [33]: 42%; Fold change [34]: 1.5
8 | OCC#Cc1ccccc1C#Cc1ccccc1 |  |  | 26 |  |  | 20.6 |  |  |  | 14.9 |  |  | GI50 [23]: 3.26 µM; GI50 [24]: 10.6 µM; GI50 [25]: 16.6 µM
9 | OCCCCC#Cc1ccccc1C#Cc1cccc(C(F)(F)F)c1 | 3.84 | 16.3 | 22.5 | 16.8 | 29.4 | 16.5 | 17.5 | 18.3 | 40 | 15.3 | 16.9 | 30.6 | 
10 | N#Cc1ccc(C#Cc2ccccc2C#CCCCCO)cc1 | 5.65 | 15.6 | 21.7 | 19.9 | 10.8 | 21.5 | 18.3 |  | 38 | 16 | 18.9 | 51.2 | 
11 | OCCC#Cc1ccccc1C#Cc1ccccc1 |  |  | 11 |  |  | 28.1 |  |  |  | 12.5 |  |  | GI50 [23]: 3.41 µM; GI50 [24]: 16 µM; GI50 [25]: 17.3 µM
12 | OCCCCC#Cc1ccccc1C#Cc1cccs1 | 5.23 | 13.1 | 20.3 | 15 | 29.8 | 19 | 13.9 | 1.8 | 47.5 | 13 | 16.6 | 22.7 | 
13 | COc1ccccc1C#Cc1ccccc1C#CCCCCO | 8.08 | 19.9 | 15.5 | 19.8 | 27.6 | 22.1 | 17.9 | 1 | 41.5 | 14.3 | 20.2 | 30.9 | 
14 | CSc1ccccc1C#Cc1ccccc1C#CCCCCO | 9.23 | 3.8 | 6.1 | 14.7 | 55.7 | 1.5 | 5.8 | 3.5 | 24.6 | 4.7 | 3.9 | 19.8 | 
